Reference: ChEMBL document CHEMBL3774376, “Synthesis, and anticonvulsant activity of new amides derived from 3-methyl- or 3-ethyl-3-methyl-2,5-dioxo-pyrrolidin-1-yl-acetic acids” (Bioorg Med Chem, 2016)
The source made the active and inactive calls. The rule behind the calls is not given here.

What was measured:
Mus musculus [1] = assay: Neurotoxicity in CD1 albino mouse assessed as acute motor impairment at 100 to 300 mg/kg, ip after 0.5 hrs by rotarod test; format: toxicity, organism-based; settings: in vivo
In short: (§1)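 Male CD-1 mice given 30, 100 or 300 mg/kg ip in 0.5% methylcellulose, tested at 0.5 and 4 h. Motor impairment was scored as failure to keep balance for at least 1 min on a rod rotating at 10 rpm. Minimum dose causing impairment reported.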

Mus musculus [2] = assay: Neurotoxicity in CD1 albino mouse assessed as acute motor impairment at 300 mg/kg, ip after 4 hrs by rotarod test; format: toxicity, organism-based; settings: in vivo; in short: as §1
Mus musculus [3] = assay: Anticonvulsant activity in CD1 albino mouse assessed as protection against maximal electroshock-induced seizures at 100 to 300 mg/kg, ip after 0.5 hrs; format: functional; settings: read-out: MED
Mus musculus [4] = assay: Anticonvulsant activity in CD1 albino mouse assessed as protection against maximal electroshock-induced seizures at 100 to 300 mg/kg, ip after 4 hrs; format: functional; settings: read-out: MED
Mus musculus [5] = assay: Anticonvulsant activity in CD1 albino mouse assessed as protection against subcutaneous pentylenetetrazole-induced seizures at 300 mg/kg, ip after 0.5 hrs; format: functional, organism-based
In short: (§2)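 Male CD-1 mice (16-26 g), compounds ip in 0.5% methylcellulose/water at 30, 100 or 300 mg/kg, 3-4 per group. At 0.5 or 4 h, pentylenetetrazole 85 mg/kg was injected sc. Protection was absence of clonic convulsions (at least 5 s) over a 30 min observation. Minimum active dose recorded.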

Mus musculus [6] = assay: Anticonvulsant activity in CD1 albino mouse assessed as protection against subcutaneous pentylenetetrazole-induced seizures at 300 mg/kg, ip after 4 hrs; format: functional, organism-based; in short: as §2
Mus musculus [7] = assay: Neurotoxicity in CD1 albino mouse assessed as acute motor impairment at 300 mg/kg, ip measured after 0.5 hrs by rotarod test; format: toxicity, organism-based; settings: in vivo; in short: as §1
Mus musculus [8] = assay: Anticonvulsant activity in ip dosed CD1 albino mouse assessed as time to peak effect; format: functional
In short: (§3)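 Quantitation in male CD-1 mice dosed ip at the previously estimated time of peak effect. Seizures were induced by MES or by sc pentylenetetrazole 85 mg/kg; rotarod at 10 rpm assessed motor impairment. Groups of six, at least three doses giving 10-90% effect.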

Mus musculus [9] = assay: Anticonvulsant activity in CD1 albino mouse assessed as protection against maximal electroshock-induced seizures at 300 mg/kg, ip after 0.5 hrs; format: functional, organism-based
Mus musculus [10] = assay: Anticonvulsant activity in CD1 albino mouse assessed as protection against maximal electroshock-induced seizures at 300 mg/kg, ip after 4 hrs; format: functional, organism-based
Mus musculus [11] = assay: Anticonvulsant activity in CD1 albino mouse assessed as protection against subcutaneous pentylenetetrazole-induced seizures at 100 to 300 mg/kg, ip after 0.5 hrs; format: functional; settings: CD1, 0.5 h, read-out: MED; in short: as §2
Mus musculus [12] = assay: Anticonvulsant activity in CD1 albino mouse assessed as protection against subcutaneous pentylenetetrazole-induced seizures at 100 to 300 mg/kg, ip after 4 hrs; format: functional; settings: CD1, 4 h, read-out: MED; in short: as §2
Mus musculus [13] = assay: Anticonvulsant activity in ip dosed CD1 albino mouse assessed as protection against subcutaneous pentylenetetrazole-induced seizures; format: functional; in short: as §3
[14] = Neurotoxicity in ip dosed CD1 albino mouse assessed as acute motor impairment by rotarod test; format: toxicity, organism-based; settings: in vivo; in short: as §3
Mus musculus [15] = assay: Protection index, ratio of TD50 for CD1 albino mouse to ED50 for protection against subcutaneous pentylenetetrazole-induced seizures in CD1 albino mouse; in short: as §3
Mus musculus [16] = assay: Anticonvulsant activity in ip dosed CD1 albino mouse assessed as time to peak effect by 6Hz psychomotor seizure test; format: functional
In short: (§4)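 6-Hz corneal stimulation at 32 mA (6 Hz, 3 s) in male CD-1 mice dosed ip. Groups of six received several doses until at least three points fell between 10 and 90% protection. […] PI = TD50/ED50 (rotarod).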

Mus musculus [17] = assay: Anticonvulsant activity in CD1 mouse assessed as protection against 32 mA-current- for 3 secs induced seizure at 100 mg/kg, ip after 0.5 hrs by 6Hz psychomotor seizure test; format: functional
In short: (§5)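 Male CD-1 mice given 100 mg/kg ip in 0.5% methylcellulose, four per time point. Corneal stimulation at 32 mA, 0.2 ms monopolar rectangular pulses at 6 Hz for 3 s, from a constant-current device. A mouse was protected if it resumed normal exploratory behavior within 10 s. Reported as number protected over number tested.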

Mus musculus [18] = organism: Mus musculus; assay: Protection index, ratio of TD50 for CD1 albino mouse to ED50 for protection against maximal electroshock-induced seizures in CD1 albino mouse; in short: as §3
Mus musculus [19] = assay: Anticonvulsant activity in ip dosed CD1 albino mouse assessed as protection against 32 mA-current- for 3 secs induced seizure by 6Hz psychomotor seizure test; format: functional; in short: as §4
Mus musculus [20] = organism: Mus musculus; assay: Protection index, ratio of TD50 for CD1 albino mouse to ED50 for protection against 32 mA-current- for 3 secs induced seizure in CD1 albino mouse by 6Hz psychomotor seizure test; in short: as §4
Mus musculus [21] = assay: Anticonvulsant activity in ip dosed CD1 albino mouse assessed as protection against maximal electroshock-induced seizures; format: functional
Mus musculus [22] = assay: Neurotoxicity in CD1 albino mouse assessed as acute motor impairment at 100 to 300 mg/kg, ip after 4 hrs by rotarod test; format: toxicity, organism-based; settings: in vivo; in short: as §1
Mus musculus [23] = assay: Local anesthetic activity in CD1 albino mouse assessed prolongation of time reaction at 2 % concentration after 20 secs by tail immersion test relative to vehicle control; format: functional
In short: (§6)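 Compound at 1 or 2% in 0.5% methylcellulose, injected sc (0.2 ml) about 1 cm from the tail root of male CD-1 mice. After 15 min, the distal 3 cm of the tail was immersed in 50 ± 0.5 °C water and withdrawal time measured, cut off at 20 s. n=8; mean ± SEM; % prolongation relative to vehicle.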

Mus musculus [24] = assay: Local anesthetic activity in CD1 albino mouse assessed prolongation of time reaction at 1 % concentration after 20 secs by tail immersion test relative to vehicle control; format: functional; in short: as §6
Rattus norvegicus = organism: Rattus norvegicus; assay: Displacement of [3H]BTX from voltage-sensitive Na+ channel site 2 in rat cerebral cortex synaptoneurosomes at 100 uM after 60 mins by liquid scintillation spectroscopic analysis; format: tissue-based
In short: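 Cerebral cortex synaptoneurosomes from rat, tested at 100 µM for inhibition of specific [3H]BTX binding to the voltage-sensitive Na+ channel site 2. Reported as % inhibition of control specific binding; run commercially.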

Mus musculus [25] = assay: Anticonvulsant activity in CD1 mouse assessed as protection against 32 mA-current- for 3 secs induced seizure at 100 mg/kg, ip after 0.25 hrs by 6Hz psychomotor seizure test; format: functional; in short: as §5
Mus musculus [26] = assay: Anticonvulsant activity in CD1 mouse assessed as protection against 32 mA-current- for 3 secs induced seizure at 100 mg/kg, ip after 2 hrs by 6Hz psychomotor seizure test; format: functional, organism-based; in short: as §5

Compound	MTC (Mus musculus [1]) [mg/kg]	Activity (Mus musculus [2])	minimal effective dose (Mus musculus [3]) [mg/kg]	Activity (Mus musculus [5])	Activity (Mus musculus [6])	Activity (Mus musculus [7])	Activity (Mus musculus [9])	Activity (Mus musculus [10])	minimal effective dose (Mus musculus [11]) [mg/kg]	also measured
CC1CC(=O)N(CC(=O)N2CCN(c3ccccc3F)CC2)C1=O (centres undefined)	300	Non-toxic	300	inactive	inactive					minimal effective dose (Mus musculus [4]): 300 mg/kg
CCC1(C)CC(=O)NC1=O (centres undefined) [ETHOSUXIMIDE]		Non-toxic				Non-toxic	inactive	inactive	100	Time (Mus musculus [8]): 0.25 h; minimal effective dose (Mus musculus [12]): 300 mg/kg
CCC1(C)CC(=O)N(CC(=O)N2CCN(c3ccc(Cl)c(Cl)c3)CC2)C1=O (centres undefined)		Non-toxic		inactive	inactive	Non-toxic	inactive	inactive		
CC1CC(=O)N(CC(=O)N2CCN(c3cccc(Cl)c3Cl)CC2)C1=O (centres undefined)		Non-toxic				Non-toxic	inactive	inactive	100	Time (Mus musculus [8]): 1 h; ED50 (Mus musculus [13]): 74.7 mg/kg; TD50 [14]: 343 mg/kg; Ratio TD50/ED50 (Mus musculus [15]): 4.6; minimal effective dose (Mus musculus [12]): 100 mg/kg
CC1CC(=O)N(CC(=O)N2CCN(c3ccccc3)CC2)C1=O (centres undefined)	300	Non-toxic	300					inactive	300	minimal effective dose (Mus musculus [12]): 300 mg/kg
CCC1(C)CC(=O)N(CC(=O)N2CCN(c3cccc(Cl)c3)CC2)C1=O (centres undefined)		Non-toxic		inactive	inactive	Non-toxic	inactive	inactive		
CCCC(CCC)C(=O)O [VALPROIC ACID]		Non-toxic	300		inactive	Non-toxic		inactive	300	Time (Mus musculus [8]): 0.5 h; Time (Mus musculus [16]): 0.5 h
CCC1(C)CC(=O)N(CC(=O)N2CCN(c3cccc(C)c3)CC2)C1=O (centres undefined)		Non-toxic		inactive	inactive	Non-toxic	inactive	inactive		
CCC1(C)CC(=O)N(CC(=O)N2CCN(c3ccccc3Cl)CC2)C1=O (centres undefined)	300	Non-toxic	100	inactive	inactive			inactive		Activity (Mus musculus [17]): 100%; Time (Mus musculus [8]): 0.5 h; TD50 [14]: 132 mg/kg; Ratio TD50/ED50 (Mus musculus [18]): 1.08; ED50 (Mus musculus [19]): 73.3 mg/kg; Ratio TD50/ED50 (Mus musculus [20]): 1.8; Time (Mus musculus [16]): 0.5 h; ED50 (Mus musculus [21]): 122 mg/kg
Cc1ccccc1N1CCN(C(=O)CN2C(=O)CC(C)C2=O)CC1 (centres undefined)	300	Non-toxic	300		inactive			inactive	100	
O=C1NC(=O)C(c2ccccc2)(c2ccccc2)N1 [PHENYTOIN]	100		30	inactive	inactive					MTC (Mus musculus [22]): 100 mg/kg; Time (Mus musculus [8]): 1 h; TD50 [14]: 56.9 mg/kg; Ratio TD50/ED50 (Mus musculus [18]): 8.56; Activity (Mus musculus [23]): 84%; Activity (Mus musculus [24]): 18%; inhibition (Rattus norvegicus): 53.9%; minimal effective dose (Mus musculus [4]): 30 mg/kg
CC1CC(=O)N(CC(=O)N2CCN(c3cccc(C(F)(F)F)c3)CC2)C1=O (centres undefined)	300		100		inactive				300	MTC (Mus musculus [22]): 300 mg/kg; minimal effective dose (Mus musculus [4]): 100 mg/kg
CCC1(C)CC(=O)N(CC(=O)N2CCN(c3ccccc3C)CC2)C1=O (centres undefined)	300	Non-toxic	100		inactive			inactive	100	
CCC1(C)CC(=O)N(CC(=O)N2CCN(c3ccccc3)CC2)C1=O (centres undefined)		Non-toxic		inactive	inactive	Non-toxic	inactive	inactive		
CCC1(C)CC(=O)N(CC(=O)N2CCN(c3cccc(Cl)c3Cl)CC2)C1=O (centres undefined)		Non-toxic		inactive	inactive	Non-toxic	inactive	inactive		
Cc1cccc(C)c1NC(=O)C1CCCCN1C (centres undefined) [MEPIVACAINE]										Activity (Mus musculus [23]): 116.67%; Activity (Mus musculus [24]): 94.63%
Cc1cccc(N2CCN(C(=O)CN3C(=O)CC(C)C3=O)CC2)c1 (centres undefined)	300	Non-toxic	300		inactive			inactive	100	
CCC1(C)CC(=O)N(CC(=O)N2CCN(c3ccc(Cl)cc3)CC2)C1=O (centres undefined)	300	Non-toxic			inactive		inactive	inactive	100	TD50 [14]: 196 mg/kg; ED50 (Mus musculus [19]): 128 mg/kg; Ratio TD50/ED50 (Mus musculus [20]): 1.53; Time (Mus musculus [16]): 0.5 h
CC1CC(=O)N(CC(=O)N2CCN(c3ccccc3Cl)CC2)C1=O (centres undefined)	300	Non-toxic	300		inactive			inactive	300	Activity (Mus musculus [25]): 100%; Activity (Mus musculus [26]): inactive; TD50 [14]: > 500 mg/kg; ED50 (Mus musculus [19]): 152 mg/kg; Ratio TD50/ED50 (Mus musculus [20]): >3.29; Time (Mus musculus [16]): 0.25 h
CCC1(C)CC(=O)N(CC(=O)N2CCN(c3ccccc3F)CC2)C1=O (centres undefined)		Non-toxic		inactive	inactive	Non-toxic	inactive	inactive		
CC[C@@H](C(N)=O)N1CCCC1=O										TD50 [14]: > 500 mg/kg; Time (Mus musculus [16]): 1 h
